Assay results reported in ChEMBL document CHEMBL1681701, “Huprines as a new family of dual acting trypanocidal-antiplasmodial agents” (Bioorg Med Chem, 2011).
Structures can show the parent of a compound that is named as a salt.

Experiments:
[1] = test system: Trypanosoma brucei; assay: Antitrypanosomal activity against Trypanosoma brucei 427; type: functional, organism-based
[2] = test system: Trypanosoma brucei; assay: Trypanocidal activity against bloodstream form of Trypanosoma brucei 427 after 48 hrs; type: functional, organism-based; conditions: Trypanosoma brucei, 427, 48 h
[3] = test system: L6; assay: Cytotoxicity against rat L6 cells after 6 days by Alamar blue assay; type: cell-based; conditions: L6, 144 h
Summary of the method: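 Rat skeletal myoblast L6 cells seeded at 1 × 10^4 ml−1 in growth medium with a range of compound concentrations and held 6 days at 37 °C. Alamar Blue was then added and fluorescence read after a further 8 h. IC50 is the mean of triplicate experiments ± SEM.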

[4] = Selectivity index, ratio of IC50 for rat L6 cells to IC 50 for Trypanosoma brucei 427; type: toxicity, cell-based; conditions: L6 cells versus Trypanosoma brucei 427, read-out: Selectivity Index
[5] = test system: Plasmodium falciparum; assay: Antiplasmodial activity against chloroquine-resistant Plasmodium falciparum K1; type: functional, organism-based
Summary of the method: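 K1 parasites grown in human A+ erythrocytes in RPMI 1640 with A+ serum and D-glucose; predominantly early ring-stage cultures used. Twofold serial dilutions run in duplicate from DMSO stocks (final DMSO ≤0.5%), at 2.5% haematocrit and 1% parasitaemia. Incubation was 48 h at 37 °C under 93% N2/3% O2/4% CO2. Growth was read as lactate dehydrogenase activity (APAD/NBT, 550 nm), and IC50 was taken by linear regression.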

[6] = Selectivity index, ratio of IC50 for rat L6 cells to IC50 for chloroquine-resistant Plasmodium falciparum K1; type: toxicity, cell-based; conditions: read-out: Selectivity Index

SMILES	IC50 [1]	IC50 [2]	IC50 [3]	IC90 [2]	also measured
CCC1=C[C@@H]2Cc3nc4cc(Cl)ccc4c(N)c3[C@H](C1)C2 [HUPRINE X HYDROCHLORIDE]	300 nM	840 nM	12500 nM		
CC(C)C1=CC2Cc3nc4ccccc4c(N)c3C(C1)C2 (centres undefined)	300 nM				
CC1=CC2Cc3nc4cc(Cl)ccc4c(N)c3C(C1)C2 (centres undefined)	300 nM				
Nc1c2c(nc3ccccc13)CC1C=C(c3ccccc3)CC2C1 (centres undefined)		1650 nM	3510 nM	4700 nM	selectivity ratio [4]: 2.1; IC50 [5]: 7120 nM; selectivity ratio [6]: 2.1
C=CCC1=CC2Cc3nc4ccccc4c(N)c3C(C1)C2 (centres undefined)	300 nM				
CC1=CC2Cc3nc4cccc(F)c4c(N)c3C(C1)C2 (centres undefined)		3710 nM		15800 nM	
